Data taken from ChEMBL document CHEMBL4257447, “Discovery of human lactate dehydrogenase A (LDHA) inhibitors as anticancer agents to inhibit the proliferation of MG-63 osteosarcoma cells” (Medchemcomm, 2017).
The source made the active and inactive calls. No cut-off for these calls is given here.

Columns and labels:
MG-63 [1] = assay: Growth inhibition of human MG63 cells at 10 uM after 72 hrs by MTT assay relative to control; assay type: functional; conditions: for inhibition of growth at 10 µM: MG-63, 72 h, read-out: GI
Outline: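 MG-63 cells (2500/well) were plated overnight. 10 μL of 100 μM working solution in PBS, diluted from 40 mM stock, was added for 72 h. MTT was added for 4 h, the solvent replaced with DMSO, and OD570 read as percent growth inhibition.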

MG-63 [2] = assay: Growth inhibition of human MG63 cells after 72 hrs by MTT assay; assay type: functional, cell-based; conditions: MG-63, 72 h
Outline: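 MG-63 cells (2500/well), grown in DMEM with 10% FBS at 37 °C and 5% CO2, plated overnight. They were then exposed for 72 h to eight concentrations (400 to 3.1 μM as listed), diluted in PBS from 40 mM stocks. MTT was added for 4 h and the formazan dissolved in DMSO, with OD read at 570 nm. EC50 is the mean of three independent experiments; cisplatin was the positive control.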

MG-63 [3] = assay: Induction of apoptosis in human MG63 cells assessed as necrotic cells at 2 uM after 24 hrs by annexin V-FITC/propidium iodide staining-based flow cytometric analysis (reference value: 0.8%); assay type: functional
MG-63 [4] = assay: Induction of apoptosis in human MG63 cells assessed as late apoptotic cells at 5 uM after 24 hrs by annexin V-FITC/propidium iodide staining-based flow cytometric analysis (reference value: 3.2%); assay type: functional
MG-63 [5] = assay: Induction of apoptosis in human MG63 cells assessed as necrotic cells at 10 uM after 24 hrs by annexin V-FITC/propidium iodide staining-based flow cytometric analysis (reference value: 0.8%); assay type: functional
MG-63 [6] = assay: Induction of apoptosis in human MG63 cells assessed as late apoptotic cells at 10 uM after 24 hrs by annexin V-FITC/propidium iodide staining-based flow cytometric analysis (reference value: 3.2%); assay type: functional
[7] = target: T1, L-lactate dehydrogenase A chain (Homo sapiens, UniProt P00338); assay: Inhibition of LDHA in human MG63 cells assessed as decrease in extracellular acidification rate at 2 to 10 uM after 6 hrs by XF24 extracellular flux analyzer based assay; assay type: cell-based
Outline: (§1)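 MG-63 cells (30 000/well) were pretreated for 6 h with a range of concentrations. OCR and ECAR were then measured on the XF24 extracellular flux analyzer.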

MG-63 [8] = assay: Induction of apoptosis in human MG63 cells assessed as early apoptotic cells at 2 uM after 24 hrs by annexin V-FITC/propidium iodide staining-based flow cytometric analysis (reference value: 0.8%); assay type: functional
[9] = target: T1, L-lactate dehydrogenase A chain; assay: Inhibition of LDHA in human MG63 cells assessed as decrease in lactate levels after 4 hrs; assay type: cell-based
Outline: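 MG-63 cells (3×10^5/well, 6-well) were plated overnight and treated for 4 h at 2, 5, 8, 10 and 12 μM, with 10 μM for the reference. Medium was centrifuged for 5 min and 1 mL assayed for lactate on a Nova Bioprofile Flex analyzer. IC50 was derived from the dose-response.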

MG-63 [10] = assay: Induction of apoptosis in human MG63 cells assessed as viable cells at 5 uM after 24 hrs by annexin V-FITC/propidium iodide staining-based flow cytometric analysis (reference value: 95.2%); assay type: functional; conditions: MG-63, 24 h, read-out: Activity
[11] = target: T1, L-lactate dehydrogenase A chain; assay: Inhibition of LDHA in human MG63 cells assessed as increase in oxygen consumption rate at 2 to 10 uM after 6 hrs by XF24 extracellular flux analyzer based assay; assay type: cell-based; outline: as §1
[12] = target: T1, L-lactate dehydrogenase A chain; assay: Binding affinity to LDHA (unknown origin) by ITC analysis
Outline: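 LDHA diluted to 10 μM in 50 mM Hepes pH 7.2, 100 mM NaCl, 2 mM DTT, 1% DMSO (250 μL in cell); ligand at 100 μM in the same buffer titrated in 2.5 μL injections at 25 °C. One-site model fit gives the binding parameters.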

MG-63 [13] = assay: Induction of apoptosis in human MG63 cells assessed as early apoptotic cells at 5 uM after 24 hrs by annexin V-FITC/propidium iodide staining-based flow cytometric analysis (reference value: 0.8%); assay type: functional
MG-63 [14] = assay: Induction of apoptosis in human MG63 cells after 24 hrs by annexin V-FITC/propidium iodide staining-based flow cytometric analysis; assay type: functional, cell-based
MG-63 [15] = assay: Induction of apoptosis in human MG63 cells assessed as early apoptotic cells at 10 uM after 24 hrs by annexin V-FITC/propidium iodide staining-based flow cytometric analysis (reference value: 0.8%); assay type: functional
[16] = target: T1, L-lactate dehydrogenase A chain; assay: Inhibition of human LDHA using pyruvate as substrate by monitoring the disappearance of NADH relative to control
MG-63 [17] = assay: Induction of apoptosis in human MG63 cells assessed as necrotic cells at 5 uM after 24 hrs by annexin V-FITC/propidium iodide staining-based flow cytometric analysis (reference value: 0.8%); assay type: functional
MG-63 [18] = assay: Induction of apoptosis in human MG63 cells assessed as viable cells at 2 uM after 24 hrs by annexin V-FITC/propidium iodide staining-based flow cytometric analysis (reference value: 95.2%); assay type: functional; conditions: MG-63, 24 h, read-out: Activity
[19] = target: T1, L-lactate dehydrogenase A chain; assay: Inhibition of human LDHA at 2 uM using pyruvate as substrate by monitoring the disappearance of NADH relative to control
MG-63 [20] = assay: Induction of apoptosis in human MG63 cells assessed as viable cells at 10 uM after 24 hrs by annexin V-FITC/propidium iodide staining-based flow cytometric analysis (reference value: 95.2%); assay type: functional; conditions: MG-63, 24 h, read-out: Activity
MG-63 [21] = assay: Induction of apoptosis in human MG63 cells assessed as late apoptotic cells at 2 uM after 24 hrs by annexin V-FITC/propidium iodide staining-based flow cytometric analysis (reference value: 3.2%); assay type: functional
[22] = target: L-lactate dehydrogenase A chain (Bos taurus, UniProt P19858); assay: Inhibition of bovine heart LDHA

SMILES: COC(=O)C[C@H](c1cccc(O)c1)c1oc(CSc2ccccc2OC)cc(=O)c1O
- inhibition of growth at 10 µM (MG-63 [1]): 68.9%

SMILES: COc1c(C)c2c(c(O)c1C/C=C(\C)CCC(=O)NCc1ccc(Cl)cc1)C(=O)OC2
- growth inhibition (GI) (MG-63 [1]): inactive

SMILES: COCc1cc(=O)c(O)c([C@@H](CC(N)=O)c2cc3ccccc3n(CC(C)C)c2=O)o1
- EC50 (MG-63 [2]): 3350 nM
- Activity (MG-63 [3]): 0.6%
- Activity (MG-63 [4]): 5.8%
- Activity (MG-63 [5]): 1.2%
- Activity (MG-63 [6]): 12.9%
- inhibition [7]: Active
- Activity (MG-63 [8]): 1%
- IC50 [9]: 7190 nM
- inhibition [9]: Dose-dependent effect
- viability at 5 µM (MG-63 [10]): 89.3%
- inhibition [11]: Dose-dependent effect
- inhibition of growth at 10 µM (MG-63 [1]): 88.7%
- Kd [12]: 950 nM
- Activity (MG-63 [13]): 4.2%
- Activity (MG-63 [14]): Dose-dependent effect
- Activity (MG-63 [15]): 3%
- IC50 [16]: 330 nM
- Activity (MG-63 [17]): 0.7%
- viability at 2 µM (MG-63 [18]): 94%
- inhibition [19]: 94%
- viability at 10 µM (MG-63 [20]): 82.9%
- Activity (MG-63 [21]): 4.4%

SMILES: NC(=O)C(=O)O [OXAMATE]
- Ki [22]: 136000 nM

SMILES: O=C1CC(c2c(Cl)cccc2Cl)CC(O)=C1Sc1ccccc1Cl (stereo not given)
- growth inhibition (GI) (MG-63 [1]): inactive
- IC50 [16]: 2370 nM

SMILES: CCOC(=O)C[C@H](c1cc(OC)c2c(c1)OCCO2)c1oc(CO)cc(=O)c1O
- inhibition of growth at 10 µM (MG-63 [1]): 67.8%
- inhibition [19]: 71%

SMILES: Cc1cc(=O)c(O)c([C@H](CC(=O)N2CCc3c([nH]c4ccccc34)C2)c2ccnc3ccccc23)o1
- inhibition of growth at 10 µM (MG-63 [1]): 48.7%
